Key:
Rattus norvegicus [1] = assay: Antihypertensive activity expressed as change in mean arterial blood pressure (MABP) in spontaneously hypertensive rats (SHR),at 0.5-2h after 30 mg/kg oral administration; format: functional, Artery
How it was run: (§1)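 Adult male SHR, catheter implanted in carotid artery or abdominal aorta under anesthesia at least 24 h before dosing. Baseline pressure recorded 1-1.5 h. Compound given orally at 30 mg/kg as solution or suspension in 0.5% Tween 80/distilled H2O (v/v) or other vehicle. MABP read at 0.5, 1, 1.5, 2, 3, 4, 5 and 6 h. Average percent change from predose calculated per period. Paired one-tailed t test, p < 0.05. n = 3-6 rats unless noted.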

Rattus norvegicus [2] = assay: Antihypertensive activity expressed as change in mean arterial blood pressure (MABP) in spontaneously hypertensive rats (SHR), at 3-6h after 30 mg/kg oral administration; format: functional, Artery; how it was run: as §1
Oryctolagus cuniculus = species: Oryctolagus cuniculus; assay: Calcium channel-blocking activity by determined by ability to antagonize calcium-induced contractions of isolated rabbit aortic strips; format: functional; settings: Aorta, read-out: pA2 (converted)
How it was run: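 Rabbit aortic strips were bathed in turn in CaCl2-containing buffer, CaCl2-free buffer, then depolarizing (KCl) CaCl2-free buffer. Cumulative CaCl2 addition induced contractions, recorded with force-displacement transducers. Responses were compared without and with 1–100 nM test compound. pA2 was calculated by the Van Rossum method from at least three tissues.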

Row | Structure (SMILES) | Change (Rattus norvegicus [1]) [%] | Change (Rattus norvegicus [2]) [%] | Kb (Oryctolagus cuniculus) [nM]
1 | Fc1ccc(C(c2ccc(F)cc2)C2CCN(CCOc3ccc4ccccc4c3)CC2)cc1 | -16 | -30 | 3.98
2 | CC(=O)Nc1ccc(OCCCN2CCC(C(c3ccc(F)cc3)c3ccc(F)cc3)CC2)cc1 | -12 | -12 | 12.6
3 | COc1cc(C(C)=O)ccc1OCCCN1CCC(C(c2ccc(F)cc2)c2ccc(F)cc2)CC1 | -15 | -22 | 1.58
